For 30 compounds, Ki results are on record in ChEMBL document CHEMBL1152436, “Synthesis, biological evaluation, and three-dimensional in silico pharmacophore model for sigma(1) receptor ligands based on a series of substituted benzo[d]oxazol-2(3H)-one derivatives” (J Med Chem, 2009).

Broadly, the Ki is a measure of affinity in units of concentration, obtained from inhibition or displacement. The low end stands for tighter binding, the high end for weaker binding.

In assay [1] the target is Sigma non-opioid intracellular receptor 1 (Rattus norvegicus, UniProt Q9R0C9). The assay is described as follows: Displacement of [3H](+)-pentazocine from sigma1 receptor in rat liver membrane by liquid scintillation counting. Type of assay: cell membranes. (In general: Displacement assays read how much labelled ligand stays bound in the presence of the test substance.)
Sequence of Sigma non-opioid intracellular receptor 1 (Q9R0C9 whole entry): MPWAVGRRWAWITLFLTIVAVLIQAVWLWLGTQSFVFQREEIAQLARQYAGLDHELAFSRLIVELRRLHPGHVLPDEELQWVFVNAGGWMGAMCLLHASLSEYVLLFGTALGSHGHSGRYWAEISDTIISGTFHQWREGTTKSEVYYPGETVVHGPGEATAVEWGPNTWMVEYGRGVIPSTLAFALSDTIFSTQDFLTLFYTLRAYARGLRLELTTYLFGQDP

Assay [2] is described as follows: Displacement of [3H]DTG from sigma2 receptor in rat liver membrane by liquid scintillation counting. Type of assay: cell membranes. In a few lines:
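Rat liver homogenate (150 μg) incubated 120 min at room temperature with 3 nM [3H]DTG in 50 mM Tris-HCl pH 8.0. σ1 sites masked with 100 nM (+)-pentazocine; nonspecific binding with 10 μM haloperidol. At least 11 ligand concentrations, 0.1% final DMSO. Filtration on PEI-soaked GF/B filters. IC50 and nH from four-parameter fit, 2–4 determinations in duplicate, mean ± SEM.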

Consider `Cc1ccccc1CN1CCC(Cn2c(=O)oc3ccccc32)CC1`, for which the Ki in assay [1] worked out at 29.8 nM. Regarding `O=C(CCCN1CCC(O)(c2ccc(Cl)cc2)CC1)c1ccc(F)cc1` [HALOPERIDOL], the Ki in assay [2] stood at 235 nM.

`CN(CCCn1c(=O)oc2ccccc21)Cc1ccccc1` showed an inhibition constant Ki in assay [2] of 1120 nM. Turning to `CN(CCCn1c(=O)oc2ccccc21)Cc1cccc(Cl)c1`, the inhibitory constant (Ki) in assay [1] came out at 3230 nM; in assay [2], 1120 nM. The matching figures for `Cc1ccc(CN(C)CCCn2c(=O)oc3ccccc32)c(C)c1`: 1830 nM and 2060 nM.

`Cc1cccc(CN(C)CCCn2c(=O)oc3ccccc32)c1`: the Ki in assay [1] was found to be 1830 nM; in assay [2], 2720 nM. Take `Cc1cccc(CN(C)CCCCn2c(=O)oc3ccccc32)c1`: the inhibition constant Ki was found to be 102 nM in assay [1] and 31.8 nM in assay [2]. On to `COc1ccc(CN(C)CCCCn2c(=O)oc3ccccc32)cc1`, for which the inhibitory constant (Ki) in assay [1] came out at 21 nM; in assay [2] it was 20.8 nM. For `COc1cccc(CN(C)CCCn2c(=O)oc3ccccc32)c1`, the Ki in assay [1] amounted to 8550 nM; in assay [2], 2130 nM. Take `Cc1ccc(CN(C)CCCn2c(=O)oc3ccccc32)cc1`: the inhibitory constant (Ki) in assay [1] stood at 871 nM; in assay [2], 991 nM. The compound `Cc1ccccc1NC(=N)Nc1ccccc1C` [DITOLYLGUANIDINE] displayed a Ki in assay [2] of 130 nM. Take `CN(CCCn1c(=O)oc2ccccc21)Cc1ccccc1Cl`: the values for the inhibition constant (Ki) in assay [1] and in assay [2] were 2490 nM and 456 nM, respectively. As for `COc1ccccc1CN(C)CCCn1c(=O)oc2ccccc21`, the Ki in assay [1] stood at 1950 nM; in assay [2], 192 nM. In assay [2], `CN(CCCCn1c(=O)oc2ccccc21)Cc1ccc(Cl)cc1` registered an inhibition constant (Ki) of 36.2 nM. For the compound `O=C(Nc1ccccc1)C1CCN(Cc2ccc(Cl)cc2)CC1`, affinity in assay [1] was put at a Ki of 45 nM. With `COc1cccc(CN(C)CCCCn2c(=O)oc3ccccc32)c1`, the Ki worked out at 297 nM in assay [1] and 187 nM in assay [2].

In turn, `CN(CCCn1c(=O)oc2ccccc21)Cc1ccc(Cl)cc1` gave an inhibition constant (Ki) in assay [2] of 456 nM.

As to `Cc1ccc(CN(C)CCCCn2c(=O)oc3ccccc32)c(C)c1`, the values for the Ki in assay [1] and in assay [2] were 239 nM and 6.94 nM, respectively.

Take `CN(CCCCn1c(=O)oc2ccccc21)Cc1ccccc1`: the Ki in assay [2] came to 120 nM. As to `COc1ccccc1CN(C)CCCCn1c(=O)oc2ccccc21`, in assay [1], the Ki amounted to 594 nM. As for `Cc1ccc(CN2CCC(Cn3c(=O)oc4ccccc43)CC2)cc1`, in assay [1], the inhibition constant Ki was 3.07 nM.

Regarding `CN(CCCCn1c(=O)oc2ccccc21)Cc1ccccc1Cl`, the values for the Ki in assay [1] and in assay [2] were 843 nM and 37.4 nM, respectively. `CC(C)=CCN1CC[C@]2(C)c3cc(O)ccc3C[C@H]1[C@H]2C` [(+)-PENTAZOCINE] had a Ki in assay [2] of 327 nM. `O=C(Nc1ccccc1)C1CCN(Cc2ccccc2)CC1` registered a Ki in assay [1] of 48.1 nM.

In assay [1], `Cc1ccc(CN2CCC(C(=O)NCc3ccccc3)CC2)cc1` had a Ki of 69.4 nM. As for `Cc1ccc(CN2CCC(C(=O)Nc3ccccc3)CC2)cc1`, the Ki in assay [1] was determined as 105 nM.

With `Cc1ccc(CN(C)CCCCn2c(=O)oc3ccccc32)cc1`, the results for the Ki in assay [1] and in assay [2] were 97 nM and 22.9 nM, respectively.

As for `COc1ccc(CN(C)CCCn2c(=O)oc3ccccc32)cc1`, the inhibition constant Ki in assay [1] stood at 83 nM; in assay [2] it was 2600 nM. Take `Cc1ccccc1CN(C)CCCn1c(=O)oc2ccccc21`: the inhibitory constant (Ki) in assay [1] came out at 901 nM; in assay [2] it was 1350 nM. On to `CN(CCCCn1c(=O)oc2ccccc21)Cc1cccc(Cl)c1`, for which affinity in assay [1] was put at a Ki of 302 nM.
